Source: ChEMBL document CHEMBL5329156, “Discovery and development of novel substituted monohydrazides as potent antifungal agents” (RSC Med Chem, 2023)
Converted amounts (≈) assume the structure as drawn.

Legend:
Candida albicans [1] = test: Antifungal activity against Candida albicans ATCC 10231 assessed as fungal growth inhibition by double dilution method; assay type: functional
In short: (§1)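 Broth microdilution after CLSI M27-A3/M38-A2 with minor changes. Single colony grown overnight in YPD at 35 °C, 200 rpm. Compound final range 0.06-31.3 µg/mL; incubated 48 h at 35 °C.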

Candida albicans [2] = test: Antifungal activity against Candida albicans ATCC 64124 assessed as fungal growth inhibition by double dilution method; assay type: functional
In short: (§2)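 Broth microdilution after CLSI M27-A3/M38-A2 with minor modifications. A single colony was grown overnight in YPD at 35 °C with shaking at 200 rpm. Cells were mixed 1:1 with compound (final 0.06-31.3 µg/mL, from DMSO stocks) and incubated 48 h at 35 °C.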

Candida albicans [3] = test: Antifungal activity against itraconazole/fluconazole susceptible Candida albicans ATCC MYA-2876 assessed as fungal growth inhibition by double dilution method; assay type: functional; in short: as §2
Candida albicans [4] = test: Antifungal activity against itraconazole/fluconazole resistant Candida albicans ATCC 90819 assessed as fungal growth inhibition by double dilution method; assay type: functional; in short: as §2
Candida albicans [5] = test: Antifungal activity against itraconazole/fluconazole susceptible Candida albicans ATCC MYA-2310 assessed as fungal growth inhibition by double dilution method; assay type: functional; in short: as §2
Candida albicans [6] = test: Antifungal activity against itraconazole/fluconazole resistant Candida albicans ATCC MYA-1237 assessed as fungal growth inhibition by double dilution method; assay type: functional; in short: as §2
Candida albicans [7] = test: Antifungal activity against itraconazole/fluconazole resistant Candida albicans ATCC MYA-1003 assessed as fungal growth inhibition by double dilution method; assay type: functional; in short: as §2
Nakaseomyces glabratus [8] = test: Antifungal activity against Candida glabrata ATCC 2001 assessed as fungal growth inhibition by double dilution method; assay type: functional; in short: as §1
Pichia kudriavzevii = test: Antifungal activity against Pichia kudriavzevii ATCC 6258 assessed as fungal growth inhibition by double dilution method; assay type: functional; in short: as §1
Nakaseomyces glabratus [9] = test: Antifungal activity against Candida glabrata ATCC 22019 assessed as fungal growth inhibition by double dilution method; assay type: functional; in short: as §1
[Candida] auris [10] = Antifungal activity against Candida auris AR Bank # 0384 assessed as fungal growth inhibition by double dilution method; assay type: functional; conditions: Candidozyma auris; in short: as §1
[Candida] auris [11] = Antifungal activity against Candida auris AR Bank # 0390 assessed as fungal growth inhibition by double dilution method; assay type: functional; conditions: Candidozyma auris; in short: as §1
Cryptococcus neoformans = test: Antifungal activity against Cryptococcus neoformans ATCC MYA-895 assessed as fungal growth inhibition by double dilution method; assay type: functional; in short: as §1
Aspergillus terreus = test: Antifungal activity against Aspergillus terreus ATCC MYA-3633 assessed as fungal growth inhibition by double dilution method; assay type: functional
Aspergillus fumigatus [12] = test: Antifungal activity against Aspergillus fumigatus NRRL 163 assessed as fungal growth inhibition by double dilution method; assay type: functional
Aspergillus flavus = test: Antifungal activity against Aspergillus flavus ATCC MYA-3631 assessed as fungal growth inhibition by double dilution method; assay type: functional
Aspergillus nidulans = test: Antifungal activity against Aspergillus nidulans ATCC 38163 assessed as fungal growth inhibition by double dilution method; assay type: functional
Aspergillus fumigatus [13] = test: Antifungal activity against Aspergillus fumigatus NRRL 5109 assessed as fungal growth inhibition by double dilution method; assay type: functional
Aspergillus fumigatus [14] = test: Antifungal activity against Aspergillus fumigatus NRRL 6113 assessed as fungal growth inhibition by double dilution method; assay type: functional
J774.A1 = test: Cytotoxicity against J774A.1 cells assessed as reduction in cell viability at 31.3 microg/ml; assay type: toxicity, cell-based; conditions: mouse, dose 31.3 µg/ml
In short: (§3)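 Cells in DMEM with 10% FBS and 1% Pen/Strep, seeded at 10,000 cells/well and held overnight at 37 °C, 5% CO2. Compounds added at final 31.3-0.12 µg/mL (0.05% DMSO vehicle) for 24 h. Resazurin then added for 6 h; fluorescence read at ex 560/em 590. Triton X-100 1% as positive control; values normalized to vehicle. Run in quadruplicate.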

HEK293 = test: Cytotoxicity against human HEK-293 cells assessed as reduction in cell viability at 31.3 microg/ml; assay type: toxicity, cell-based; conditions: dose 31.3 µg/ml; in short: as §3

Row | SMILES | MIC (Candida albicans [1]) [µg/mL] | MIC (Candida albicans [2]) [µg/mL] | MIC (Candida albicans [3]) [µg/mL] | MIC (Candida albicans [4]) [µg/mL] | MIC (Candida albicans [5]) [µg/mL] | MIC (Candida albicans [6]) [µg/mL] | MIC (Candida albicans [7]) [µg/mL] | MIC (Nakaseomyces glabratus [8]) [µg/mL] | MIC (Pichia kudriavzevii) [µg/mL] | MIC (Nakaseomyces glabratus [9]) [µg/mL] | MIC ([Candida] auris [10]) [µg/mL] | MIC ([Candida] auris [11]) [µg/mL] | MIC (Cryptococcus neoformans) [µg/mL] | MIC (Aspergillus terreus) [µg/mL] | MIC (Aspergillus fumigatus [12]) [µg/mL] | MIC (Aspergillus flavus) [µg/mL] | MIC (Aspergillus nidulans) [µg/mL] | MIC (Aspergillus fumigatus [13]) [µg/mL] | MIC (Aspergillus fumigatus [14]) [µg/mL] | further results
1 | O=C(NNc1cccc(F)c1)c1ncc(F)cc1F | 0.24 (≈ 0.898 µM) | 0.98 (≈ 3.67 µM) | 1.95 (≈ 7.3 µM) | 3.9 (≈ 14.6 µM) | 1.95 (≈ 7.3 µM) | 3.9 (≈ 14.6 µM) | 1.95 (≈ 7.3 µM) | 31.3 (≈ 117 µM) | 0.24 (≈ 0.898 µM) | 1.95 (≈ 7.3 µM) | 1.95 (≈ 7.3 µM) | 1.95 (≈ 7.3 µM) | ≤ 0.06 | 3.9 (≈ 14.6 µM) | > 31.3 | > 31.3 | 0.98 (≈ 3.67 µM) | > 31.3 | > 31.3 | 
2 | COc1cccc(NNC(=O)c2ccc(Br)cn2)c1 | 0.98 (≈ 3.04 µM) | 3.9 (≈ 12.1 µM) | 0.98 (≈ 3.04 µM) | 1.95 (≈ 6.05 µM) | 3.9 (≈ 12.1 µM) | 0.98 (≈ 3.04 µM) | 3.9 (≈ 12.1 µM) | 3.9 (≈ 12.1 µM) | 0.24 (≈ 0.745 µM) | 1.95 (≈ 6.05 µM) | 0.98 (≈ 3.04 µM) | 1.95 (≈ 6.05 µM) | 0.49 (≈ 1.52 µM) | 1.95 (≈ 6.05 µM) | > 31.3 | > 31.3 | 3.9 (≈ 12.1 µM) | 15.6 (≈ 48.4 µM) | > 31.3 | 
3 | COc1cccc(NNC(=O)c2ccc(F)cn2)c1 | 0.24 (≈ 0.919 µM) | 0.98 (≈ 3.75 µM) | 0.49 (≈ 1.88 µM) | 3.9 (≈ 14.9 µM) | 1.95 (≈ 7.46 µM) | 1.95 (≈ 7.46 µM) | 0.98 (≈ 3.75 µM) | 15.6 (≈ 59.7 µM) | 0.24 (≈ 0.919 µM) | 3.9 (≈ 14.9 µM) | 1.95 (≈ 7.46 µM) | 0.98 (≈ 3.75 µM) | 0.24 (≈ 0.919 µM) | 3.9 (≈ 14.9 µM) | > 31.3 | > 31.3 | 1.95 (≈ 7.46 µM) | > 31.3 | > 31.3 | 
4 | COc1cccc(NNC(=O)c2cccc(Br)n2)c1 | 1.95 (≈ 6.05 µM) | 3.9 (≈ 12.1 µM) | 0.49 (≈ 1.52 µM) | 1.95 (≈ 6.05 µM) | 7.8 (≈ 24.2 µM) | 0.98 (≈ 3.04 µM) | 3.9 (≈ 12.1 µM) | 7.8 (≈ 24.2 µM) | 0.24 (≈ 0.745 µM) | 0.98 (≈ 3.04 µM) | 0.98 (≈ 3.04 µM) | 1.95 (≈ 6.05 µM) | 0.98 (≈ 3.04 µM) | 1.95 (≈ 6.05 µM) | > 31.3 | > 31.3 | 3.9 (≈ 12.1 µM) | 31.3 (≈ 97.2 µM) | > 31.3 | 
5 | COc1ccc(NNC(=O)c2cccc(F)n2)cc1 | 0.24 (≈ 0.919 µM) | 1.95 (≈ 7.46 µM) | 0.98 (≈ 3.75 µM) | 1.95 (≈ 7.46 µM) | 0.98 (≈ 3.75 µM) | 0.98 (≈ 3.75 µM) | 0.98 (≈ 3.75 µM) | 0.98 (≈ 3.75 µM) | 0.49 (≈ 1.88 µM) | 7.8 (≈ 29.9 µM) | 1.95 (≈ 7.46 µM) | 1.95 (≈ 7.46 µM) | 0.24 (≈ 0.919 µM) | 15.6 (≈ 59.7 µM) | > 31.3 | > 31.3 | 1.95 (≈ 7.46 µM) | > 31.3 | 15.6 (≈ 59.7 µM) | 
6 | C[C@@H](c1ncncc1F)[C@](O)(Cn1cncn1)c1ccc(F)cc1F [VORICONAZOLE] |  |  |  |  |  |  |  |  |  |  |  |  |  |  |  |  |  |  |  | Activity (J774.A1): Non-Toxic; Activity (HEK293): Non-Toxic
